MrgX1 allo act: positive allosteric modulators of MrgX1, primary screen, HEK293 cells, Fluo-4 calcium flux; Mas-related G-protein coupled receptor member X1 (Homo sapiens), Q96LB2; FDSS; stronger effect = higher value; B-score at 10 µM; hit rate 0.63% among 310,000;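 active = plate-corrected calcium response at least 3 library SD above typical, normal starting fluorescence, not activating the receptor alone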;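 also: compound read alongside a low EC10 to EC30 dose of BAM8-22 agonist; peak minus trough fluorescence over baseline measured at the second addition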
Target sequence (Q96LB2 whole entry, looked up): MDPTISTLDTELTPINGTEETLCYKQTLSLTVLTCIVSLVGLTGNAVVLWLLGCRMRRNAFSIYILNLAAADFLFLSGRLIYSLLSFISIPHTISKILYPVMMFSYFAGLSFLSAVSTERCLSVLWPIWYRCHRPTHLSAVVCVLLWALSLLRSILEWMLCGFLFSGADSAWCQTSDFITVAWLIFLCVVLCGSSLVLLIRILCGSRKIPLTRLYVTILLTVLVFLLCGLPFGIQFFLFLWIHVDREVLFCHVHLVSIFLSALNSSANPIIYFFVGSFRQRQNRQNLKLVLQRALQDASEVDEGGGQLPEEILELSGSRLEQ
MrgX1 antag: antagonists of human MrgX1 receptor, primary screen, HEK293 cells, Fluo-4 calcium flux. Mas-related G-protein coupled receptor member X1 (Homo sapiens), Q96LB2. BAM8-22 antagonism; stronger effect = lower value. B-score at 10 µM. hit rate 1.3% among 310,000;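 active = calcium-response B-score plate-corrected more than 3 library SD below zero, starting fluorescence within 5 deviations, no agonist response on first addition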;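 also: peak minus trough fluorescence over baseline after final BAM8-22 challenge near maximal dose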
MrgX1 agonist: agonists of human MrgX1 receptor, primary screen, HEK293 cells, Fluo-4 calcium flux. Fluo-4 calcium fluorescence, agonist mode; stronger effect = higher value. B-score at 10 µM. hit rate 0.44% among 310,000. AID 588627, 2011. Mas-related G-protein coupled receptor member X1 (Homo sapiens), Q96LB2;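 active = calcium response B-score plate-corrected fluorescence ratio at least 3 library SD, with starting fluorescence B-score inside 5 SD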
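Test system: HEK293 cells stably expressing human MrgX1 receptor; amount: 15,000 cells per well; doses: compound delivered in addition one of three; times: overnight plating before 1 h dye loading; detection: Fluo-4 NW calcium-flux fluorescence, kinetic read; read-out basis: B-scored fluorescence response ratio; controls: positive and negative controls per plate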
RGS4 act: RGS4 potentiators or activators, primary screen, cell-based, HEK293 M3R inducible RGS4, calcium flux; AID 463111, 2010; B-score at 10 µM; carbachol calcium flux Fluo4; stronger effect = lower value; hit rate 0.92% among 310,000;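 active = B-score of the integrated calcium signal more than 4 SD below the library mean, with starting fluorescence not abnormally high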;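 also: negative B-score means reduced calcium response which marks RGS4 activation or potentiation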
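Also added: carbachol at ECmax as muscarinic agonist stimulus; Assay system: HEK293 cells with stable M3R and inducible RGS4; Timing: overnight RGS4 induction, 30 min dye load 37 °C, 20 min compound RT; Measured by: Fluo4-AM (2 µM) calcium-flux fluorescence, kinetic read.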
RGS4 block: RGS4 inhibitors, primary screen, cell-based, HEK293 M3R inducible RGS4, calcium flux; Regulator of G-protein signaling 4 (Homo sapiens), P49798; Fluo-4 calcium flux; stronger effect = higher value; triggered by carbachol at its EC20; B-score at 10 µM; hit rate 0.45% among 310,000; AID 463165, 2010;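 active = B-score, a plate-corrected calcium signal, over three deviations above library mean, with baseline fluorescence within five deviations of library mean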;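 also: RGS4 expression induced by doxycycline in cells with stable M3 receptor; B-score is computed from the integrated fluorescence ratio over baseline after carbachol; higher B-score means a larger calcium signal and so more RGS4 inhibition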
Target sequence (P49798 whole entry, looked up): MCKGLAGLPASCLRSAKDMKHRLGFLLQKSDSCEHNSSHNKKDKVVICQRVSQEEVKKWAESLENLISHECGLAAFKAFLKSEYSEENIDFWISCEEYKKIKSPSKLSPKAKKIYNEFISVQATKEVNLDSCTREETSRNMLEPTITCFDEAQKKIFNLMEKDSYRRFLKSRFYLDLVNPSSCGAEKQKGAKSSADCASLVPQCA
MrgX1 allo conf: MrgX1 positive allosteric modulators, duplicate retest, confirmation, HEK293 cells, Fluo-4 calcium flux | Fluo-4 calcium fluorescence, FDSS | shares compounds with MrgX1 allo act | hit rate 13% among 1,200 | activation (ratio percentage), % at 10 µM | AID 602413, 2012;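 active = ratio at least 3 SD above the weak peptide control, stable starting fluorescence, no direct agonism earlier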;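 also: compound followed by low BAM8-22 agonist challenge near EC20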
MrgX1 ant reconf: MrgX1 receptor antagonists, duplicate retest, confirmation, HEK293 cells, Fluo-4 calcium flux; shares compounds with MrgX1 antag; BAM8-22 calcium flux; stronger effect = lower value; remaining BAM8-22 calcium response % of control (stronger effect = lower value), % at 10 µM; hit rate 19% among 2,300; AID 602420, 2012;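 active = remaining agonist calcium response no higher than 100% minus 3 SD of agonist-only control wells, with starting fluorescence near control levels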;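 also: agonist BAM8-22 given at a near maximal EC90 to ECmax level; peak minus minimum fluorescence divided by baseline after agonist addition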
HEK293 Ca flux: nonspecific calcium signal in parental HEK293, confirmation, counter-screen for MrgX1 antagonist project, parental HEK293 cells, Fluo-4 calcium flux; shares compounds with MrgX1 antag; Fluo-4 calcium fluorescence, FDSS; fluorescence ratio F(max-min)/F0 at 10 µM; hit rate 2% among 4,000;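 active = duplicate-averaged calcium fluorescence ratio at least three times the standard deviation of buffer wells, a nonspecific response in parental cells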
HEK293 Ca counter: calcium response in parental HEK293 cells, primary screen, counter-screen for MrgX1 allosteric activator project, cell-based, Fluo-4 calcium flux, duplicate. shares compounds with MrgX1 antag. Fluo-4 fluorescence ratio; stronger effect = higher value. fluorescence ratio F(max-min)/F0 at 10 µM. hit rate 0.4% among 4,000. AID 624114, 2012;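 active = calcium fluorescence ratio, averaged over duplicates, at least 3 SD of the buffer-well ratio, meaning a nonspecific response in receptor-free cells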;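 also: untransfected parental HEK293 lacking MrgX1 used as counterscreen for MrgX1 allosteric activators; fluorescence change taken during the second addition on a kinetic imager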
HEK293 Ca cntr2: calcium response in parental HEK293 cells, primary screen, counter-screen for MrgX1 agonist project, cell-based, Fluo-4 calcium flux, duplicate, agonist mode; hit rate 8.7% among 4,000; Fluo-4 calcium fluorescence (FDSS); stronger effect = higher value; fluorescence ratio F(max-min)/F0 at 10 µM; shares compounds with MrgX1 antag; AID 624115, 2012;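 active = calcium fluorescence ratio at least three times the spread of buffer wells, meaning a non-specific response in parental cells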
* hit, by the source's call; i = inactive; . = no result given. The list is not random: actives were taken first. Their share in the collection is about 3.5%.

SMILES	MrgX1 allo act	MrgX1 antag	MrgX1 agonist	RGS4 act	RGS4 block	MrgX1 allo conf	HEK293 Ca flux	HEK293 Ca counter	HEK293 Ca cntr2	others
O=c1cc(/N=C/c2coc3c(ccc4ccccc43)c2=O)[nH]c(=S)[nH]1	i	i	i	i	i	.	.	.	.
CCOC(=O)C1CCCN(C(=O)c2sc3nc(-c4ccc(F)cc4)cn3c2C)C1 (stereo not given)	7.33*	i	i	i	i	14.0%*	i	i	i
CC(C)(C)c1ccc(-c2noc(-c3ccc4c(c3)CCO4)n2)cc1	7.41*	-5.01*	i	i	i	i	i	i	i	MrgX1 ant reconf=i
CCOC(=O)c1c(-c2cccs2)csc1NC(=O)C(C)(C)C	12.1*	i	i	i	i	i	i	i	i
O=C(COc1ccccc1Cl)NCCC1=CCCCC1	17.5*	i	i	i	i	i	i	i	i
CC(/C=N/NC(=O)c1nnn(-c2nonc2N)c1C(C)C)=C\c1ccco1	i	i	i	i	i	.	.	.	.
CC(C)c1cc(=O)oc2c3c4c(cc12)CCCN4CCC3	i	i	i	i	i	.	.	.	.
CN1C(C(=O)N2CCc3ccccc3C2)=CC(c2ccc(F)cc2)=NS1(=O)=O	i	i	i	i	i	.	.	.	.
CC1(C(=O)N/N=C/c2c(F)c(F)c(F)c(F)c2F)CC1(Cl)Cl (stereo not given)	19.8*	i	i	i	i	i	i	i	i
CC1=C(C/C=C(\C)CCC[C@H](C)CCC[C@H](C)CCCC(C)C)C(=O)c2ccccc2C1=O	i	i	i	i	i	.	.	.	.
Cn1c(=O)oc2cc(S(=O)(=O)Nc3ccc(F)cc3)ccc21	i	i	i	i	i	.	.	.	.
CCOC(=O)c1ccccc1NC(=O)c1ccccc1N(C)S(C)(=O)=O	7.2*	i	i	i	i	9.4%*	i	i	i
CSc1ccc(CNC(=O)C(C)n2nc(C)c3c(C)n(-c4ccccc4)nc3c2=O)cc1 (stereo not given)	i	i	i	i	i	.	.	.	.
O=C(Nc1ccc(S(=O)(=O)Nc2nccs2)cc1)c1cc(-c2ccccc2)nc2ccccc12	i	i	i	i	i	.	.	.	.
CN(C)CCCN(C(=O)c1ccco1)c1nc2ccc(Br)cc2s1	6.51*	i	i	i	i	i	i	i	i
CCOC(=O)c1c(NC(=O)c2nn(CC)cc2Br)sc(C)c1C	i	i	i	i	i	.	.	.	.
Cc1cc(-n2c(C)cc(C(=O)CN3C(=O)NC4(CCCC4)C3=O)c2C)no1	i	i	i	i	i	.	.	.	.
CCOC(=O)[C@@H]1[C@H]2COc3cc(OC)ccc3[C@H]2N2C(=O)N(c3ccc(C(F)(F)F)cc3)C(=O)[C@@]12C	i	i	i	i	i	.	.	.	.
Nc1nc(Cl)cc(Sc2ccc(F)cc2)n1	6.73*	i	i	i	i	i	i	i	i
CC12CCC3(CO)COC(c4ccccc4O1)C2C3 (stereo not given)	i	i	i	i	i	.	.	.	.
COc1ccccc1-n1c(C)cc(/C=C2/C(=N)N3C(=NC2=O)SN=C3S(C)(=O)=O)c1C	20.8*	i	i	i	i	i	i	i	i
CCCCCCOc1ccc(/C(C)=N/NC2=NCCN2)cc1[N+](=O)[O-]	i	i	i	i	i	.	.	.	.
Nn1c(SCC(=O)Nc2cccc(S(N)(=O)=O)c2)nnc1C1CC1	7.84*	i	i	i	i	i	i	i	i
CCOC(=O)c1ccccc1NC(=O)c1ccc(N(C)S(C)(=O)=O)cc1	i	i	i	i	i	.	.	.	.
Cc1ccccc1C(=O)OC1CCN(C)CC1	i	i	i	i	i	.	.	.	.
SMILES	MrgX1 allo act	MrgX1 antag	MrgX1 agonist	RGS4 act	RGS4 block	MrgX1 allo conf	HEK293 Ca flux	HEK293 Ca counter	HEK293 Ca cntr2	others
CC(C)N1CCC(N2CCN(CCCn3cccn3)CC2CCO)CC1 (stereo not given)	i	i	i	i	i	.	.	.	.
Cc1ccc(CN2CCN(C3CCOCC3)CC2CCO)cc1 (stereo not given)	8.87*	i	i	i	i	i	i	i	i
COCc1cc(Sc2ccc(Cl)cc2)nc(C)n1	8.4*	i	i	i	i	i	i	i	i
Cc1cc(Cl)ccc1OCC(=O)N1C(C)CCCC1C (stereo not given)	12*	i	i	i	i	i	i	i	i
CC(C)=CCc1c(C)nc2ccccc2c1C(=O)O	11.4*	i	i	i	i	i	i	i	i
Cc1cc(-n2c(C)cc(C(=O)CCl)c2C)no1	10.1*	i	i	i	i	i	i	i	i
O=C(Nc1ccc(Cl)cc1)NC1CCCCC1Cc1ccco1 (stereo not given)	15.2*	i	i	i	i	5.5%*	i	i	i
Cc1ccc(NC(=O)c2ccc(Cl)cc2Cl)cc1O	i	i	i	i	i	.	.	.	.
O=C(CCl)N(c1ccccc1)c1c[nH]c2ccccc12	i	i	i	i	i	.	.	.	.
CCOC(=O)c1sc(NS(=O)(=O)c2ccc(F)cc2)nc1C	11.6*	i	i	i	i	i	i	i	i
COCCCN1C(=O)N(c2ccccc2)C(=O)C1CC(=O)Nc1ccc(F)cc1 (stereo not given)	i	i	i	i	i	.	.	.	.
CN1C(C(=O)NCc2ccc(OC(F)(F)F)cc2)CC2Cn3c(nc4cc5ccccc5cc43)C21 (stereo not given)	i	i	i	i	i	.	.	.	.
Cc1ccc(S(=O)(=O)Cn2nnnc2C(CC(C)C)N2CCN(C3CCCC3)CC2)cc1 (stereo not given)	i	i	i	i	i	.	.	.	.
